The values below come from PMC5724766 (Bioorganic & medicinal chemistry, 2016).

In one assay the test system is proteasome. The following applies: cited from earlier work; for pIC50: read-out: IC50, proteasome inhibition.
Assay [1] has as its target purified human 20S proteasome, tryptic (β2)-like activity (Homo sapiens, UniProt Q99436). The experiment in a line: 20S proteasome trypsin-like. Type of assay: biochemical. The method in brief: (§1)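 Purified human 20S proteasome (1 nM) in 50 mM Tris-HCl pH 7.5 with 0.03% SDS and 50 μM fluorogenic substrate at 37 °C: Z-LLE-AMC for caspase-like activity, Z-ARR-AMC for trypsin-like activity. Released aminomethylcoumarin read at ex 380/em 460 nm every minute for 30 min. Maximum fluorescence increase per minute gives the specific activity of each sample.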

For assay [2], the target named is purified human 20S proteasome, caspase (β1)-like activity (Homo sapiens, UniProt P28072). The experiment in a line: 20S proteasome caspase-like. It is filed as biochemical. The method in brief: as §1

Each structure is given as a SMILES string. pIC50: −log10 of the molar value.

Broadly, the pIC50 is the IC50 on a negative log10 scale, so that one unit is a factor of ten. As to `Nc1ccc(O)c2ncccc12` [5-AHQ, 5-amino-8-hydroxyquinoline], the pIC50 in the assay with proteasome is 5.30 to 6.22. In the case of `Cc1cc(C)c2cc(C3=CCCCC3)c(C)nc2c1` [Compound 7, 3-Cyclohexenyl-2,5,7-trimethylquinoline], in assay [1], the pIC50 is less than 4.60.

As for `Cc1nc2ccc(N3CCCCC3)cc2cc1C1=CCCCC1` [Compound 25, 3-Cyclohexenyl-2-methyl-6-piperidinylquinoline], the “inhibition of tryptic-like activity (in words)” value in assay [1] (purified human 20S proteasome, Suppl. Fig. S6) is “not the tryptic-like activity”. In addition, in assay [2], the pIC50 was 4.96. In the case of `O=C1C(Cl)=C(Nc2ccc(S(=O)(=O)Nc3ccccn3)cc2)C(=O)c2ccccc21` [PI-083], the pIC50 in the assay on proteasome is roughly 6.00. On to `CCN(CC)CCCC(C)Nc1ccnc2cc(Cl)ccc12` (stereo not drawn) [chloroquine], for which, in the assay on proteasome, the “proteasome inhibitory activity (in words)” value was “millimolar activity”.
